Measured values of several laboratories.
Protocols differ between the studies behind these lines.
RPS6KA1: Ribosomal protein S6 kinase alpha-1 (RPS6KA1, Homo sapiens, UniProt Q15418)
RPS6KA1 C-terminal kinase domain: Ribosomal protein S6 kinase alpha-1, C-terminal kinase domain (RPS6KA1, Homo sapiens, UniProt Q15418)

Structure (SMILES)	target	observed	action	technique	tested at	endpoint	result
Cn1cc(-c2cccc(N3CCc4c(sc5c4CC(C)(C)C5)C3=O)c2CO)cc(Nc2ccncn2)c1=O	RPS6KA1	enzyme activity	inhibitor	–	1 µM	inhibition	-1%
C#Cc1n[nH]c2c(-c3cn([C@@H](C)c4ccccn4)c(=O)[nH]c3=O)cc(F)cc12	RPS6KA1	enzyme activity	inhibitor	–	0.1 µM	inhibition	7.4%
Cn1cncc1[C@@](O)(COc1ccc(C#N)cc1-c1ccc(OC(F)(F)F)cc1)c1ccc(C#N)cc1	RPS6KA1 C-terminal kinase domain	cell-free assay	–	competition with immobilised ligand	1 µM	remaining binding	100%
Cc1nn(C)cc1-c1nc2c(N3CCN(Cc4ccc(Cl)cc4)CC3)c(Cl)cnc2[nH]1	Ribosomal protein S6 kinase alpha-1, N-terminal kinase domain (RPS6KA1, Homo sapiens, UniProt Q15418)	binding	–	competition with immobilised ligand	1 µM	remaining binding	100%
CC(C)(C)c1cc(C=C(C#N)C#N)cc(Br)c1O	RPS6KA1	enzyme activity	inhibitor	–	0.5 µM	remaining activity	104%
Nc1ncc(-c2nc(N3CCOCC3)nc(N3CCOCC3)n2)c(C(F)F)n1	RPS6KA1 C-terminal kinase domain	binding	–	competition with immobilised ligand	10 µM	remaining binding	88%
C#Cc1n[nH]c2c(-c3cn([C@@H](C)c4ccccc4)c(=O)[nH]c3=O)cc(F)cc12	RPS6KA1	enzyme activity	inhibitor	–	0.1 µM	inhibition	6.2%
O=c1[nH]c2ccccc2n1C1CCN(Cc2ccc(-c3[nH]c4cc5ncnc5cc4nc3-c3ccccc3)cc2)CC1	RPS6KA1	cell-free assay	–	–	0.5 µM	remaining signal	101%
N#CC1(c2ccccn2)CCN(Cc2cc(C(=O)O)c(=O)n3ccccc23)CC1	RPS6KA1 C-terminal kinase domain	cell-free assay	–	competition with immobilised ligand	1 µM	remaining binding	100%
Cn1cc(-c2cc(F)cc(N3CCn4c(cc5c4CCCC5)C3=O)c2CO)cc(Nc2ccc(N3CCN(C4COC4)CC3)cn2)c1=O	RPS6KA1	enzyme activity	inhibitor	–	0.1 µM	inhibition	0%
